What was measured:
A549 [1] = assay: Cell cycle arrest in human A549 cells assessed as accumulation at S phase at 3 uM after 24 hrs using propidium iodide staining by flow cytometry (reference value: 40%); format: functional
Summary of the method: (§1)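 A549 at 1.2 × 10^5 cells/ml in six-well plates exposed 24 h to 1, 3 or 10 µM; PBS-washed, fixed overnight in 70% ethanol, RNase (100 µg/ml) digestion 45 min at 37 °C, propidium iodide staining; flow cytometric DNA content gives sub-G1 (apoptotic), G1, S and G2-M fractions versus untreated cells.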

A549 [2] = assay: Cell cycle arrest in human A549 cells assessed as accumulation at G2 phase at 3 uM after 24 hrs using propidium iodide staining by flow cytometry (reference value: 1%); format: functional; summary of the method: as §1
A549 [3] = assay: Cell cycle arrest in human A549 cells assessed as accumulation at G1 phase at 3 uM after 24 hrs using propidium iodide staining by flow cytometry (reference value: 59%); format: functional; summary of the method: as §1
A549 [4] = assay: Induction of apoptosis in human A549 cells at 3 uM after 24 hrs using propidium iodide staining by flow cytometry (reference value: 7%); format: functional; summary of the method: as §1
A549 [5] = assay: Cell cycle arrest in human A549 cells assessed as accumulation at S phase at 1 uM after 24 hrs using propidium iodide staining by flow cytometry (reference value: 40%); format: functional; summary of the method: as §1
A549 [6] = assay: Cell cycle arrest in human A549 cells assessed as accumulation at G2 phase at 1 uM after 24 hrs using propidium iodide staining by flow cytometry (reference value: 1%); format: functional; summary of the method: as §1
A549 [7] = assay: Cell cycle arrest in human A549 cells assessed as accumulation at G1 phase at 1 uM after 24 hrs using propidium iodide staining by flow cytometry (reference value: 59%); format: functional; summary of the method: as §1
A549 [8] = assay: Induction of apoptosis in human A549 cells at 1 uM after 24 hrs using propidium iodide staining by flow cytometry (reference value: 7%); format: functional; summary of the method: as §1
A549 [9] = assay: Antiproliferative activity against human A549 cells after 48 hrs by SRB assay; format: functional, cell-based; conditions: A549, 48 h
T98G [10] = assay: Antiproliferative activity against human T98G cells after 48 hrs by SRB assay; format: functional, cell-based
A-431 [11] = assay: Antiproliferative activity against human A431 cells after 48 hrs by SRB assay; format: functional, cell-based; conditions: A-431, 48 h
[12] = Antiproliferative activity against human NCI-H322 cells after 48 hrs by SRB assay; format: functional, cell-based; conditions: NCI-H322, 48 h
T47D = assay: Antiproliferative activity against human T47D cells assessed as growth inhibition at 10 uM after 48 hrs by SRB assay; format: functional; conditions: read-out: GI
HL-60 = assay: Antiproliferative activity against human HL60 cells assessed as growth inhibition at 10 uM after 48 hrs by SRB assay; format: functional; conditions: HL-60, 48 h, read-out: GI
PC-3 = assay: Antiproliferative activity against human PC3 cells assessed as growth inhibition at 10 uM after 48 hrs by SRB assay; format: functional; conditions: PC-3, 48 h, read-out: GI
[13] = Antiproliferative activity against human MIAPaCa2 cells assessed as growth inhibition at 10 uM after 48 hrs by SRB assay; format: functional; conditions: MIA PaCa-2, 48 h, read-out: GI
T98G [14] = assay: Antiproliferative activity against human T98G cells assessed as growth inhibition at 10 uM after 48 hrs by SRB assay; format: functional; conditions: read-out: GI
A-431 [15] = assay: Antiproliferative activity against human A431 cells assessed as growth inhibition at 10 uM after 48 hrs by SRB assay; format: functional; conditions: A-431, 48 h, read-out: GI
A549 [16] = assay: Antiproliferative activity against human A549 cells assessed as growth inhibition at 10 uM after 48 hrs by SRB assay; format: functional; conditions: A549, 48 h, read-out: GI
[17] = Antiproliferative activity against human NCI-H322 cells assessed as growth inhibition at 10 uM after 48 hrs by SRB assay; format: functional; conditions: NCI-H322, 48 h, read-out: GI
A549 [18] = assay: Induction of apoptosis in human A549 cells assessed as reduction of procaspase-3 expression after 24 hrs by Western blot analysis; format: functional, cell-based
Summary of the method: (§2)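 Cells treated 24 h (HL-60 at 5, 20, 30 µM; A549 at 1, 3, 10 µM); RIPA lysates, 70 µg protein resolved by SDS-PAGE, transferred to PVDF, blocked in 5% milk, probed for PARP-1 and procaspase-3 with HRP secondaries, ECL detection.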

A549 [19] = assay: Induction of apoptosis in human A549 cells assessed as cleavage of PARP1 after 24 hrs by Western blot analysis; format: functional, cell-based; summary of the method: as §2
A549 [20] = assay: Induction of apoptosis in human A549 cells assessed as nuclear condensation, membrane blebbing and formation of apoptotic bodies after 24 hrs using DAPI staining by fluorescence microscopic analysis; format: functional, cell-based
Summary of the method: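 A549 (1.5 × 10^5 cells/ml) treated 24 h at 1, 3, 5, 10 µM; trypsinized, methanol-fixed 20 min at −20 °C, DAPI (1 µg/ml) 20 min at 37 °C; nuclei scored by UV fluorescence microscopy at 40× for condensation, blebbing, apoptotic bodies; paclitaxel 1 µM positive control, untreated cells as reference.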

A549 [21] = assay: Cell cycle arrest in human A549 cells assessed as accumulation at S phase at 10 uM after 24 hrs using propidium iodide staining by flow cytometry (reference value: 40%); format: functional; summary of the method: as §1
A549 [22] = assay: Cell cycle arrest in human A549 cells assessed as accumulation at G2 phase at 10 uM after 24 hrs using propidium iodide staining by flow cytometry (reference value: 1%); format: functional; summary of the method: as §1
A549 [23] = assay: Cell cycle arrest in human A549 cells assessed as accumulation at G1 phase at 10 uM after 24 hrs using propidium iodide staining by flow cytometry (reference value: 59%); format: functional; summary of the method: as §1
A549 [24] = assay: Induction of apoptosis in human A549 cells at 10 uM after 24 hrs using propidium iodide staining by flow cytometry (reference value: 7%); format: functional; summary of the method: as §1

In the case of CCN(CC)c1ncnc2sc(Nc3ccc(Cl)cc3)nc12, the Activity (A549 [1]) is reported as 31%, the Activity (A549 [2]) is reported as 4% and the Activity (A549 [3]) is reported as 65%. The Activity (A549 [4]) was 44%, the Activity (A549 [5]) was 44% and the Activity (A549 [6]) was 1%. It also gave an Activity (A549 [7]) of 55%, an Activity (A549 [8]) of 22% and an IC50 (A549 [9]) of 1400 nM. The IC50 (T98G [10]) was 3.4 µM, the IC50 (A-431 [11]) was 3.1 µM and the IC50 [12] was 7.1 µM. The inhibition of growth at 10 µM (T47D) was 18%, the inhibition of growth at 10 µM (HL-60) was 22% and the inhibition of growth at 10 µM (PC-3) was 22%. It also gave an inhibition of growth at 10 µM [13] of 14%, an inhibition of growth at 10 µM (T98G [14]) of 74% and an inhibition of growth at 10 µM (A-431 [15]) of 82%. The inhibition of growth at 10 µM (A549 [16]) was 81%, the inhibition of growth at 10 µM [17] was 57% and the Activity (A549 [18]) was “Dose-dependent effect”. The Activity (A549 [19]) was “Dose-dependent effect”, the Activity (A549 [20]) was “Dose-dependent effect” and the Activity (A549 [21]) was 43%. It also gave an Activity (A549 [22]) of 26%, an Activity (A549 [23]) of 31% and an Activity (A549 [24]) of 53%.
